Screens as filed in PubChem BioAssay.
HKDC1 act: HKDC1 (human) hexokinase activation | Q2TB90 | recombinant HKDC1, G6PDH/diaphorase resazurin fluorescence; stronger effect = lower value | activity change, negative = activation, % at 20 µM | 340,000 compounds, 0.056% hits | AID 493187;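 active = activation of 40% or more at 20 µM, a change of -40% or lower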
Target sequence (Q2TB90 whole entry, looked up): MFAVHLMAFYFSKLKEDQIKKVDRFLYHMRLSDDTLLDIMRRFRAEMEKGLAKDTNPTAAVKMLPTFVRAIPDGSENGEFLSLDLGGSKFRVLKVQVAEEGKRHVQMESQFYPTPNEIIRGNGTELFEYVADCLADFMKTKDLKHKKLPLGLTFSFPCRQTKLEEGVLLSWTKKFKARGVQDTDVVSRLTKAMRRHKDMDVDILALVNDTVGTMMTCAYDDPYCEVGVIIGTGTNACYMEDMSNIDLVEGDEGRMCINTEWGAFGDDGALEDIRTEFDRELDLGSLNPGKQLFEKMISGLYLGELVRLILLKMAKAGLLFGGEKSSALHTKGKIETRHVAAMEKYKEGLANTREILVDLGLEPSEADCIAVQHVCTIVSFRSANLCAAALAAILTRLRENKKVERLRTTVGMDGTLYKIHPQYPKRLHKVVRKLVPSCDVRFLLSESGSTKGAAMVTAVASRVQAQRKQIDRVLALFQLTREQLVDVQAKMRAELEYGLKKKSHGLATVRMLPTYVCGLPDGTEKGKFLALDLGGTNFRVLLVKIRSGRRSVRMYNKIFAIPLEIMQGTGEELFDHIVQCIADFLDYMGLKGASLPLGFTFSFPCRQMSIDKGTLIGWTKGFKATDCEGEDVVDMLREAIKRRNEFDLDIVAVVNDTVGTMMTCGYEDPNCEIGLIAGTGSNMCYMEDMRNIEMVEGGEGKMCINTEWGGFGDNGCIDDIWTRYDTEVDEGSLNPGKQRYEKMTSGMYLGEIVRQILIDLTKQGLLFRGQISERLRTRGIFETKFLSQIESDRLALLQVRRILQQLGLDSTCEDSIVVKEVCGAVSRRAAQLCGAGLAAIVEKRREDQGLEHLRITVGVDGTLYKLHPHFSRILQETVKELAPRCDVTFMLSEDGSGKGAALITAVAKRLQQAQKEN
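System: in-house human HKDC1 enzyme, G6PDH and diaphorase coupling enzymes; Quantity: 5 µg/mL HKDC1 final; Buffer or medium: Tris/MgCl2 buffer, pH 8.0; Dosing: single compound dose of 20 µM, 1% DMSO final; Times: 90 min reaction at room temperature, dark; Detection: coupled resazurin-to-resorufin fluorescence, Ex 525/Em 613 nm.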
* hit, by the source's call. The list is a sample of the results.

SMILES	HKDC1 act
O=C(O)c1ccc(NC2=C(Cl)C(=O)c3ccccc3C2=O)cc1	-131*
C=CC(=O)N1C/C(=C/c2ccc(Cl)cc2)C(=O)/C(=C\c2ccc(Cl)cc2)C1	45
O=C(CSc1nnc(CCCN2C(=O)c3cccc4cccc(c34)C2=O)n1-c1ccccc1)N1CCN(CCO)CC1	42
CCN=C1NN=C(c2ccc(C)cc2)CS1	-64*
Oc1ccc(/C=N/Nc2ncc(Br)cn2)c(O)c1	39
O=C(O)c1cc(O)c2c(c1)[C@@H]([C@H]1c3cc(C(=O)O)cc(O)c3C(=O)c3c(O[C@@H]4O[C@H](CO)[C@@H](O)[C@H](O)[C@H]4O)cccc31)c1cccc(OC3O[C@H](CO)[C@@H](O)[C@H](O)[C@H]3O)c1C2=O (stereo partly drawn)	83
CN1CCN(C2=C(Cl)C(=O)c3ccccc3C2=O)CC1	44
COCCN1C=C2C(=O)C(C)(OC(=O)CCC(=O)OC)C(=O)C(Br)=C2C=C1c1ccc(OC)cc1 (stereo not drawn)	38
Cc1ccccc1NC1=C/C(=N\S(=O)(=O)c2cccs2)c2ccccc2C1=O	63
Cc1ccc2cc(C=C(C#N)C#N)c(N3CCCCC3)nc2c1	41
CC(C(=O)O)N1C(=O)/C(=C/C=C/c2ccco2)SC1=S (stereo not drawn)	56
CCCN(CCC)C(=O)c1cc([N+](=O)[O-])cc2c1-c1ccc([N+](=O)[O-])cc1C2=C(C#N)C#N	41
COc1ccc(N(CCCN2C(=O)c3cccc4cccc(c34)C2=O)C(=O)c2cccnc2)cc1	36
COc1cc(N=c2ssnc2Cl)cc(OC)c1	-51*
COc1ccc(N=c2ssnc2Cl)cc1	-55*
O=C(O)c1ccc(N2C(=O)/C(=C/c3ccc(-c4ccc([N+](=O)[O-])cc4)o3)C=C2c2ccccc2)cc1	43
CC(C)c1nc2oc3c(NCCO)ncnc3c2c2c1COC(C)(C)C2	46
CCN(CC)S(=O)(=O)c1cccc(C(=O)N/N=C(\C)c2ccc(O)cc2O)c1	-43*
COc1ccc(C(=O)/C=C/c2ccsc2)cc1CSCC(=O)O	36
Cc1cc(C)c(S(=O)(=O)/N=C2/C=C(Sc3ncn[nH]3)C(=O)c3ccccc32)cc1C	64
Cc1ccc(C)c(S(=O)(=O)Nc2ccc(O)c3ccccc23)c1	48
CN(C)c1ccc(C=c2c3cc(O)ccc3n3c2cc(-c2ccccc2)[n+]3C)cc1	56
O=C1C(Cl)=C(NC(=O)c2ccccc2)C(=O)C(Cl)=C1NC(=O)c1ccccc1	43
CC(=NNC(=S)N1CCN(C2CCCCCC2)CC1)c1ccccn1	-42*
COc1ccccc1NC(=S)NN=C(C)c1ccccn1	-41*
SMILES	HKDC1 act
O=C(Nc1ccc(Cl)c(Cl)c1)Nc1nnc(-c2ccncc2)s1	41
NS(=O)(=O)c1ccc(N=Nc2c(=O)[nH]n3c(=O)c4c([nH]c23)CCCC4)cc1	40
NC(=O)C1CCN(C2=C(Cl)C(=O)c3ccccc3C2=O)CC1	47
Cn1cnc([N+](=O)[O-])c1Sc1ccc(Br)cc1	-58*
FC(F)Sc1ccc(N=C2NN=C(c3ccc4c(c3)OCCO4)CS2)cc1	-101*
O=c1cc(O)sc2ccccc12	43
CN(C)c1ccc(C=c2c3ccccc3n3c2cc(-c2ccccc2)[n+]3C)cc1	37
O=C(c1ccccc1)c1n[nH]c(-c2ccccc2)cc1=O	-42*
Cc1nc2sc3c(NCc4ccco4)ncnc3c2c2c1COC(C)(C)C2	35
COc1ccc(Oc2cc(C)nc(Cl)n2)nn1	-78*
CC(=O)c1cc(O)c2ccccc2c1O	44
COc1ccc(-n2cccc2/C=C2\C(=N)N3N=C(c4ccco4)SC3=NC2=O)cc1	35
Cc1cc(O)c(C=O)c2c1C(=O)Oc1c(CO)c(O)c3c(c1O2)C(O)OC3=O (stereo not drawn)	37
CCCOc1ccc(/C=N/NC(=S)Nc2ccccc2[N+](=O)[O-])c(O)c1	-48*
CC(=O)N(C1=C(Cl)C(=O)c2ccccc2C1=O)C1CCCCC1	58
Oc1ccc2ccccc2c1/C=N/c1nccs1	37
CCOC(=O)c1cc2c(=Cc3ccc(N(C)C)cc3)c3ccccc3n2[n+]1C	37
Cc1ccc(Sc2ccc(/C=C3/C(=O)NN(c4ccccc4)C3=O)o2)cc1	35
O=C(Sc1nnc(-c2ccccc2)o1)N1c2ccccc2Sc2ccccc21	37
CCOC(=O)C1=C(O)c2ccccc2C(=O)/C1=C\c1ccc(C)cc1	67
Oc1ccc(O)c(Cc2nc3ccccc3[nH]2)c1	54
O=c1c2c3nc4ccccc4nc3n(-c3ccc4c(c3)OCCO4)c2ncn1C1CCCC1	48
O=C(N/N=C/c1ccc(O)cc1O)c1ccc(CN2C(=O)c3cccc4cccc2c34)cc1	-41*
CCN1C/C(=C\c2cccc([N+](=O)[O-])c2)C(=O)/C(=C/c2cccc([N+](=O)[O-])c2)C1	43
CN(C)CC1CCC/C(=C\c2ccc(OC(=O)c3ccc(Cl)cc3)cc2)C1=O (stereo not drawn)	37
SMILES	HKDC1 act
O=C(NCCc1ccccc1)c1cnn2c(C(F)F)cc(C3CC3)nc12	47
O=C(O)c1ccccc1-c1ccc(/C=c2\sc3nc4cc(Br)cnc4n3c2=O)o1	68
CCOC(=O)C(C(=O)OCC)c1cc(Br)c2noc3c2c1C(=O)c1ccccc1-3	54
CCC1C/C(=C\c2cccnc2)C(=O)/C(=C/c2cccnc2)C1 (stereo not drawn)	35
Cc1cc(C)n(Cc2ccc(C(=O)N/N=C/c3ccc(-c4ccc([N+](=O)[O-])cc4)o3)o2)n1	66
O=Cc1ccc(Sc2nnc(-c3ccccc3)o2)c([N+](=O)[O-])c1	43
CNCc1ccccc1Sc1cc(O)ccc1O	64
COc1cc2c(cc1OC)-c1cc(NCc3ccccn3)nc(=O)n1CC2	59
CC(C)(C)N=C1NN=C(c2ccc(S(=O)(=O)N3CCCCC3)cc2)CS1	-67*
COc1ccc(OC)c2[nH]c(=O)c(CCNC(=O)c3cc4ccccc4o3)cc12	38
O=C(NC1=C(NC2CCS(=O)(=O)C2)C(=O)c2ccccc2C1=O)c1ccccc1 (stereo not drawn)	53
Fc1ccc(F)c(C2=NNC(=Nc3ccccc3F)SC2)c1	-143*
O=C1C(F)=CC(COC(c2ccccc2)(c2ccccc2)c2ccccc2)OC1n1cc(F)c(=O)[nH]c1=O (stereo not drawn)	40
CCCCNC(=O)c1sc(=S)n2c1[nH]c(=O)c1ccccc12	38
CC(=O)Nc1ccc(C2=NNC(=Nc3ccc(S(=O)(=O)N4CCOCC4)cc3)SC2)cc1	-339*
Cc1sc(-c2ccccn2)nc1OC(=O)c1ccc(F)cc1F	-50*
Cc1nc2c(c(=O)c3ccccc3n2C)c(=O)n1-c1ccccc1	51
C[n+]1c(-c2ccccc2)cc2c(=Cc3ccc([N+](=O)[O-])cc3)c3ccccc3n21	36
CC(=O)N1CCN(C2c3cccc4cccc(c34)C2NS(=O)(=O)c2ccccc2)CC1 (stereo not drawn)	-49*
COc1cc([N+](=O)[O-])ccc1-c1ccc(/C=C2\C(=O)ON=C2c2ccccc2)o1	44
CCOC(=O)/C=C(\C)Sc1cc(O)c2ccccc2c1O	57
O=C(O)c1ccc(-c2ccc(/C=c3/sc4nc5ccccc5n4c3=O)o2)cc1Cl	45
NS(=O)(=O)c1ccc(N/N=C/c2ccc(O)c(O)c2O)c([N+](=O)[O-])c1	36
COc1cc(OC)c(OC)cc1CCC(C)NCCC(c1ccccc1)c1ccccc1 (stereo not drawn)	81
CC(C)CNC(=O)COC(=O)CNC(=O)c1cc(Cl)cc([N+](=O)[O-])c1	-52*
